{
  "source": "ChEMBL document CHEMBL4715738",
  "about": "“In Vitro Antibacterial Activity of Curcumin-Polymyxin B Combinations against Multidrug-Resistant Bacteria Associated with Traumatic Wound Infections” (J Nat Prod, 2016)",
  "key": {"[1]": {"test_system": "Pseudomonas aeruginosa", "assay": "Synergistic antibacterial activity against Pseudomonas aeruginosa ATCC 27853 assessed as fractional inhibitory concentration index measured after 24 hrs in presence of curcumin by checkerboard assay", "assay_type": "functional", "how_it_was_run": "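FICI calculated from combination MICs; ≤0.5 taken as synergy and >0.5–4.0 as additive. Where an MIC was not reached, the dilution above the highest concentration tested was used in the calculation. Run in triplicate and reported as means.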"}, "[2]": {"test_system": "Escherichia coli", "assay": "Synergistic antibacterial activity against Escherichia coli EC2 harboring CTX-M-15 assessed as fractional inhibitory concentration index measured after 24 hrs in presence of curcumin by checkerboard assay", "assay_type": "functional", "how_it_was_run": "(§1)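 FICI was derived from checkerboard MICs. Synergy was defined as FICI ≤ 0.5 and additive as FICI > 0.5−4.0. Where an MIC was not reached, the dilution above the maximum dose was used in the FICI calculation. Experiments were run in triplicate and reported as means.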"}, "[3]": {"test_system": "Pseudomonas aeruginosa", "assay": "Synergistic antibacterial activity against Pseudomonas aeruginosa PA30 harboring VIM-2 assessed as fractional inhibitory concentration index measured after 24 hrs in presence of curcumin by checkerboard assay", "assay_type": "functional", "how_it_was_run": "as §1"}, "[4]": {"test_system": "HaCaT", "assay": "Cytotoxicity against human HaCaT cells at 6.1 uM measured after 4 hrs by CyTox 96 nonradioactive assay relative to control", "assay_type": "cell-based"}, "[5]": {"test_system": "Pseudomonas aeruginosa", "assay": "Antibacterial activity against Pseudomonas aeruginosa ATCC 27853 assessed as reduction in bacterial growth incubated for 24 hrs in presence of curcumin", "assay_type": "functional"}, "[6]": {"test_system": "Stenotrophomonas maltophilia", "assay": "Antibacterial activity against Stenotrophomonas maltophilia NCTC 10258 assessed as reduction in bacterial growth incubated for 24 hrs in presence of curcumin", "assay_type": "functional"}, "[7]": {"test_system": "Pseudomonas aeruginosa", "assay": "Antibacterial activity against Pseudomonas aeruginosa PAO1 assessed as reduction in bacterial growth incubated for 24 hrs in presence of curcumin", "assay_type": "functional"}, "[8]": {"test_system": "Escherichia coli", "assay": "Antibacterial activity against Escherichia coli EC204 harboring NDM-1 assessed as reduction in bacterial growth incubated for 24 hrs in presence of curcumin", "assay_type": "functional"}, "[9]": {"test_system": "Escherichia coli", "assay": "Antibacterial activity against Escherichia coli NCTC 12241 assessed as reduction in bacterial growth incubated for 24 hrs in presence of curcumin", "assay_type": "functional"}, "[10]": {"test_system": "Streptococcus pyogenes", "assay": "Antibacterial activity against Streptococcus pyogenes SPY3 assessed as reduction in bacterial growth incubated for 24 hrs in presence of curcumin", "assay_type": "functional"}, "[11]": {"test_system": "Escherichia coli", "assay": "Synergistic antibacterial activity against Escherichia coli EC204 harboring NDM-1 assessed as fractional inhibitory concentration index measured after 24 hrs in presence of curcumin by checkerboard assay", "assay_type": "functional", "how_it_was_run": "as §1"}, "[12]": {"test_system": "Acinetobacter baumannii", "assay": "Antibacterial activity against Acinetobacter baumannii AB12 harboring OXA-23 assessed as reduction in bacterial growth incubated for 24 hrs in presence of curcumin", "assay_type": "functional"}, "[13]": {"test_system": "Enterococcus faecalis", "assay": "Antibacterial activity against […] Enterococcus faecalis ATCC 29212 assessed as reduction in bacterial growth incubated for 24 hrs in presence of curcumin", "assay_type": "functional"}, "[14]": {"test_system": "Staphylococcus aureus", "assay": "Antibacterial activity against vancomycin-intermediate resistant Staphylococcus aureus Mu50 assessed as reduction in bacterial growth incubated for 24 hrs in presence of curcumin", "assay_type": "functional"}, "[15]": {"test_system": "Stenotrophomonas maltophilia", "assay": "Antibacterial activity against Stenotrophomonas maltophilia NCTC 10258 assessed as reduction in bacterial colony formation at 0.5 fold MIC measured after 24 hrs by time kill assay", "assay_type": "functional, organism-based", "how_it_was_run": "(§2)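 Time-kill in Mueller-Hinton 2 broth. Inoculum was a 1/1000 dilution of a 16 h overnight culture, about 10^6 CFU/mL, 10 mL per tube. Arms were each agent alone at ×1 MIC, or the combination at ×1 MIC plus ×0.5 MIC partner. Incubated at 37 °C with continuous agitation for 24 h. Samples taken at 0, 2, 4, 6 and 24 h, serially diluted and plated on IsoSensitest agar for CFU counts.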"}, "[16]": {"test_system": "HaCaT", "assay": "Cytotoxicity against human HaCaT cells at 174 uM measured after 4 hrs by CyTox 96 nonradioactive assay relative to control", "assay_type": "cell-based"}, "[17]": {"test_system": "Escherichia coli", "assay": "Antibacterial activity against Escherichia coli EC204 harboring NDM-1 assessed as reduction in bacterial growth incubated for 24 hrs in presence of polymyxin B", "assay_type": "functional"}, "[18]": {"test_system": "Pseudomonas aeruginosa", "assay": "Potentiation of polymyxin B-induced antibacterial activity against Pseudomonas aeruginosa PA14 assessed as fold reduction in polymyxin B MIC measured after 24 hrs in presence of polymyxin B by checkerboard assay", "assay_type": "functional"}, "[19]": {"test_system": "Acinetobacter baumannii", "assay": "Bactericidal activity against Acinetobacter baumannii NCTC 19606 assessed as log reduction in colony forming units at 0.5 fold MIC measured after 24 hrs in presence of polymyxin B at MIC by time kill assay", "assay_type": "functional", "how_it_was_run": "as §2"}, "[20]": {"test_system": "Enterococcus faecium", "assay": "Potentiation of polymyxin B-induced antibacterial activity against vancomycin-resistant Enterococcus faecium OEF65 assessed as fold reduction in polymyxin B MIC measured after 24 hrs in presence of polymyxin B by checkerboard assay", "assay_type": "functional"}, "[21]": {"test_system": "Staphylococcus aureus", "assay": "Antibacterial activity against vancomycin-intermediate resistant Staphylococcus aureus Mu50 assessed as reduction in bacterial growth incubated for 24 hrs in presence of polymyxin B", "assay_type": "functional"}, "[22]": {"test_system": "Acinetobacter baumannii", "assay": "Antibacterial activity against Acinetobacter baumannii NCTC 19606 assessed as reduction in bacterial growth incubated for 24 hrs in presence of polymyxin B", "assay_type": "functional"}, "[23]": {"test_system": "Escherichia coli", "assay": "Antibacterial activity against Escherichia coli EC2 harboring CTX-M-15 assessed as reduction in bacterial growth incubated for 24 hrs in presence of polymyxin B", "assay_type": "functional"}, "[24]": {"test_system": "Streptococcus pyogenes", "assay": "Potentiation of polymyxin B-induced antibacterial activity against Streptococcus pyogenes SPY1 assessed as fold reduction in polymyxin B MIC measured after 24 hrs in presence of polymyxin B by checkerboard assay", "assay_type": "functional"}, "[25]": {"test_system": "Escherichia coli", "assay": "Potentiation of polymyxin B-induced antibacterial activity against Escherichia coli EC204 harboring NDM-1 assessed as fold reduction in polymyxin B MIC measured after 24 hrs in presence of polymyxin B by checkerboard assay", "assay_type": "functional"}},
  "note": "The source made the active and inactive calls.",
  "data": [
    {"smiles": "CC[C@H](C)CCCCC(=O)N[C@@H](CCN)C(=O)N[C@H](C(=O)N[C@@H](CCN)C(=O)N[C@H]1CCNC(=O)[C@H]([C@@H](C)O)NC(=O)[C@H](CCN)NC(=O)[C@H](CCN)NC(=O)[C@H](CC(C)C)NC(=O)[C@@H](Cc2ccccc2)NC(=O)[C@H](CCN)NC1=O)[C@@H](C)O.O=S(=O)(O)O", "values": [
      {"measurement": "fractional inhibitory concentration index (FICI)", "setting": "[1]", "result": 0.079},
      {"measurement": "fractional inhibitory concentration index (FICI)", "setting": "[2]", "result": 0.266},
      {"measurement": "fractional inhibitory concentration index (FICI)", "setting": "[3]", "result": 0.563},
      {"measurement": "Activity", "setting": "[4]", "result": 2, "unit": "%"},
      {"measurement": "MIC", "setting": "[5]", "result": 0.006, "unit": "µM"},
      {"measurement": "MIC", "setting": "[6]", "result": 0.008, "unit": "µM"},
      {"measurement": "MIC", "setting": "[7]", "result": 0.012, "unit": "µM"},
      {"measurement": "MIC", "setting": "[8]", "result": 0.024, "unit": "µM"},
      {"measurement": "MIC", "setting": "[9]", "result": 0.024, "unit": "µM"},
      {"measurement": "MIC", "setting": "[10]", "result": 0.79, "unit": "µM"},
      {"measurement": "fractional inhibitory concentration index (FICI)", "setting": "[11]", "result": 0.313},
      {"measurement": "MIC", "setting": "[12]", "result": 0.024, "unit": "µM"},
      {"measurement": "MIC", "setting": "[13]", "result": 0.096, "unit": "µM"},
      {"measurement": "MIC", "setting": "[14]", "result": 1.5, "unit": "µM"}
    ]},
    {"smiles": "COc1cc(/C=C/C(=O)CC(=O)/C=C/c2ccc(O)c(OC)c2)ccc1O", "note": "[CURCUMIN]", "values": [
      {"measurement": "Activity", "setting": "[15]", "result": "inactive"},
      {"measurement": "Activity", "setting": "[16]", "result": 34, "unit": "%"},
      {"measurement": "MIC", "setting": "[17]", "result": 174, "unit": "µM"},
      {"measurement": "fold change (FC)", "setting": "[18]", "result": 3},
      {"measurement": "Activity", "setting": "[19]", "result": ">3", "unit": "log10CFU/ml"},
      {"measurement": "fold change (FC)", "setting": "[20]", "result": 3},
      {"measurement": "MIC", "setting": "[21]", "result": 43, "unit": "µM"},
      {"measurement": "MIC", "setting": "[22]", "result": 22, "unit": "µM"},
      {"measurement": "MIC", "setting": "[23]", "result": 43, "unit": "µM"},
      {"measurement": "fold change (FC)", "setting": "[24]", "result": 3},
      {"measurement": "fold change (FC)", "setting": "[25]", "result": 3}
    ]}
  ]
}
